A selection: hits, their analogues and other compounds. The true share with any hit is near 2.2%.
SUMO Mot1 rescue = yeast Mot1-301 growth rescue at high temperature, primary screen, SUMOylation pathway inhibitor project, S. cerevisiae, ATP luminescence, 38.5C; S. cerevisiae Mot1-301 growth rescue; percent above DMSO median, 100 means doubled; growth rescue, % at 18.8 µM; 320,000 tested, 1% active;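 active means every valid replicate shows activation above 250% relative to neutral control wells; inactive means the rest, any valid replicate at or below 250%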;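 further: OY570 slx delta 5 strain wells were the positive control but not used for scaling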
CR mimetic SO = reduction of superoxide in aged yeast, primary screen, HTS; S. cerevisiae aged cells, superoxide DHE fluorescence; hits give low values; superoxide response (% of plate mean), % at 10 µM; 330,000 tested, 0.18% active; AID 2690, 2010;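 active means superoxide response under a set limit, about three screen SD below normal, cut at about 65% in these data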;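 further: yeast aged for seven days with compound at 30 °C before DHE staining; 100% = average MFI of all compound-treated wells on the plate with controls excluded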
rRNA inh HTS = reduced GFP signal of wild-type E. coli, primary screen, bacterial rRNA inhibitor project, GFP/RFP fluorescence, OD600, single point; E. coli WT GFP vs humanized-ribosome RFP mutants, 24 h; hits give low values; DMSO median 0, no signal -100; GFP signal change (wild-type ribosome), % (concentration not given with the values); 350,000 tested, 1.6% active; AID 720706, 2013;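 active means significant combined selectivity score with lowered wild-type GFP, culture density cut under 30%, mutant RFP and density less affected; inactive means any of these conditions unmet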
Cneo AK release = Cryptococcus neoformans cell lysis inducers, primary screen, AK release luminescence, single concentration; C. neoformans lysis, adenylate kinase release luminescence, 4 h; normalised: neutral wells 0, clomiphene wells 100; lysis activity, % at 15 µM; 360,000 tested, 0.2% active;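 active means mean lysis activity across replicates of at least 80%, whatever share of replicates individually reach that level; inactive means mean lysis activity below 80%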
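Material – log-phase Cryptococcus neoformans yeast cells · Input – 5 × 10^6 yeast cells/mL · Medium – fresh YPD growth medium · Doses – single compound concentration per well · Timing – static 4 h at 37 °C with compound, 1 h detection · Detection – adenylate kinase release luminescence · Read-out – signal increase indicating cell lysis · Control set – Clomiphene as positive lysis control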
PglD DTNB = C. jejuni PglD acetyltransferase inhibitors, primary screen, biochemical, DTNB colorimetric, single point. UDP-N-acetylbacillosamine N-acetyltransferase PglD (Campylobacter jejuni). purified PglD enzyme, DTNB colorimetric CoA detection. inhibition, % at 12.5 µM. 360,000 tested, 0.098% active. AID 602405, 2012; in the data active means inhibition above about 16%, passing the limit was not always enough
* = called active by the depositor; . = no result shown.

SMILES	SUMO Mot1 rescue	CR mimetic SO	rRNA inh HTS	Cneo AK release	PglD DTNB
Cc1ccc(-c2n[nH]c(=S)n2/N=C/c2cccs2)cc1	-14	84	-33*	10	7
CSc1nsc(N/N=C/c2ccc3c(c2)OCO3)c1C#N	.	98	-29*	.	.
COc1ccccc1NC(=S)NC(NC(=O)c1ccco1)C(Cl)(Cl)Cl (stereo not given)	-8	105	-13	.	.
O=C(COc1ccc2ccccc2c1)Nc1nccs1	-2	94	-22*	.	.
CCc1cccc(NC(=S)Nc2cccc3ccccc23)c1	-15	106	-25*	14	-1
COc1cc(/C=C(\C#N)C(=O)N2CCc3ccccc32)ccc1O	241	92	-33*	-7	2
CCCNC(=O)C[C@@H]1CC[C@@H]2[C@H](COC[C@@H](O)CN2Cc2ccc(Cl)c(Cl)c2)O1	.	.	-2	1	12
Cc1ccccc1-c1ccc(C2[C@@H]3CN(S(=O)(=O)c4cn(C)cn4)C[C@H]2N3)cc1 (stereo not given in full)	.	.	1	.	.
CCC(=O)NC[C@H]1[C@H](c2ccc(C3=CCCC3)cc2)[C@H](CO)N1C(=O)C1CC1	.	.	-5	-1	-1
COc1ccccc1C(=O)NCC(=O)OCC(=O)c1cccc2ccccc12	321*	97	-1	-2	-1
Cc1cccc(N2C(=O)C(O)=C(C(=O)c3cccs3)C2c2ccc(F)cc2)n1 (stereo not given)	-8	116	-1	2	-10
C[C@H](CO)N1C[C@H](C)[C@@H](CN(C)C(=O)Nc2ccc(F)cc2)Oc2ccc(NC(=O)CCN3CCOCC3)cc2C1=O	.	.	4	-1	0
CN(C)C(=O)c1ccc(N=Nc2c(O)c3ccccc3[nH]c2=O)cc1	.	.	-21*	-9	-2
O=S(=O)(c1cccc(F)c1)N1CC[C@@H]2[C@@H](CO)Nc3ccc(Br)cc3[C@@H]21	.	.	-25	66	-2
O=[N+]([O-])c1ccc(C[n+]2cc(-c3ccc(Cl)c(Cl)c3)n3c2CCCCC3)cc1	11	90	-49*	.	.
COc1ccc(C(=O)NCCc2ccccn2)cc1S(=O)(=O)Nc1ccc(Br)cc1	-9	90	-20*	2	1
COc1cc(SC)ccc1C(=O)NCCc1c[nH]c2ccccc12	98	124	-18	2	-5
CCC(=O)Nc1ccc(C(=O)CN2C(=O)NC3(CCOc4ccccc43)C2=O)cc1 (stereo not given)	-4	86	-2	3	0
CCOC(=O)C1CCCCN1Cc1ccc(F)cc1 (stereo not given)	16	81	7	0	1
CC(=O)c1cccc(NC(=O)c2ccc([N+](=O)[O-])o2)c1	-9	92	.	4	-1
C[C@H](CO)N1C[C@H](C)[C@@H](CN(C)Cc2ccncc2)Oc2ccc(NS(=O)(=O)c3ccccc3)cc2CC1=O	.	.	-7	0	0
COc1c2ccoc2nc2c(OC)cccc12	234	83	-22*	1	3
CCCC#Cc1cnc2c(c1)C(=O)N([C@@H](C)CO)C[C@H](C)[C@H](CN(C)C(=O)Nc1cccc(F)c1)O2	.	.	-2	88*	-1
COc1ccc([N+](=O)[O-])cc1N(CC(=O)N1CCCC1)S(C)(=O)=O	355*	101	6	.	.
CC(C)CC#Cc1ccc2c(c1)O[C@@H](CN(C)Cc1ccccn1)[C@H](C)CN([C@H](C)CO)S2(=O)=O	.	.	-23*	-13	-2
SMILES	SUMO Mot1 rescue	CR mimetic SO	rRNA inh HTS	Cneo AK release	PglD DTNB
C[C@H]1CN([C@@H](C)CO)C(=O)Cc2cc(NC(=O)C3CCCCC3)ccc2O[C@@H]1CN(C)C(=O)Nc1cccc2ccccc12	.	.	0	0	5
CC(C)NC(=O)Nc1ccc2c(c1)C(=O)N([C@H](C)CO)C[C@H](C)[C@@H](CN(C)S(=O)(=O)c1ccc(Cl)cc1)OCCCC[C@@H](C)O2	.	.	-1	-1	0
Cc1cccc(OCC(=O)N2CCN(c3nnc(-c4ccccc4)c4ccccc34)CC2)c1	-9	95	-43*	.	.
O=C(/C=C/c1cccc([N+](=O)[O-])c1)Nc1ccc(NC(=O)c2cccs2)cc1	474*	93	.	-1	-5
COc1cccc(S(=O)(=O)N[C@@H]2CC[C@@H](CCn3cc(-c4ccccn4)nn3)O[C@@H]2CO)c1	.	.	-2	1	1
CC(C)C(=O)N1CCN(c2nc3ccc(Cl)cc3s2)CC1	-7	137	-35*	8	-4

Screens (PubChem)
